Data published in ChEMBL document CHEMBL3102746, “Anticomplement monoterpenoid glucosides from the root bark of Paeonia suffruticosa” (J Nat Prod, 2014).
Calls of active or inactive are those of the source. The rule behind the calls is not given here.

How the values were obtained:
Assay type in all cases: functional, cell-based
[1] = Anticomplement activity in New Zealand White rabbit erythrocytes assessed as concentration required for 50% hemolytic inhibition by alternative pathway after 30 mins; conditions: Oryctolagus cuniculus, Erythrocyte
In short: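 Samples diluted in GVB-Mg-EGTA and preincubated with 1:10 normal human serum at 37 °C for 10 min. Rabbit erythrocytes (3.0 × 10^8 cells/mL) then added for 30 min at 37 °C. Lysis read as supernatant OD at 405 nm. AP50 expressed as 50% inhibitory concentration. Heparin served as positive control.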

[2] = Anticomplement activity in sheep erythrocytes assessed as concentration required for 50% hemolytic inhibition by classical pathway after 30 mins by spectrophotometry; conditions: Ovis aries; Erythrocyte
In short: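 Sheep erythrocytes sensitized with rabbit anti-sheep erythrocyte antibodies in GVB2+. Test sample dilutions in GVB2+ preincubated with guinea pig serum (1:80) at 37 °C for 10 min, then EA added for 30 min at 37 °C. Supernatant OD read at 405 nm. Blank, 100% lysis and sample controls included. CH50 taken from mean of triplicates at each concentration. Heparin served as positive control.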

[3] = Anticomplement activity in sheep erythrocytes in C9-depleted serum assessed as inhibition of hemolysis by classical pathway at 0.45 mM after 30 mins compound treated in normal human serum; conditions: Ovis aries, Erythrocyte
[4] = Anticomplement activity in sheep erythrocytes in C5-depleted serum assessed as inhibition of hemolysis by classical pathway at 0.45 mM after 30 mins compound treated in normal human serum; conditions: Ovis aries, Erythrocyte
[5] = Anticomplement activity in sheep erythrocytes in C3-depleted serum assessed as inhibition of hemolysis by classical pathway at 0.45 mM after 30 mins compound treated in normal human serum; conditions: Ovis aries, Erythrocyte
[6] = Anticomplement activity in sheep erythrocytes in C1q-depleted serum assessed as inhibition of hemolysis by classical pathway at 0.45 mM after 30 mins compound treated in normal human serum; conditions: Ovis aries, Erythrocyte
[7] = Anticomplement activity in sheep erythrocytes in C9-depleted serum assessed as inhibition of hemolysis by classical pathway at 0.54 mM after 30 mins compound treated in normal human serum; conditions: Ovis aries, Erythrocyte
[8] = Anticomplement activity in sheep erythrocytes in C5-depleted serum assessed as inhibition of hemolysis by classical pathway at 0.54 mM after 30 mins compound treated in normal human serum; conditions: Ovis aries, Erythrocyte
[9] = Anticomplement activity in sheep erythrocytes in C3-depleted serum assessed as inhibition of hemolysis by classical pathway at 0.54 mM after 30 mins compound treated in normal human serum; conditions: Ovis aries, Erythrocyte
[10] = Anticomplement activity in sheep erythrocytes in C1q-depleted serum assessed as inhibition of hemolysis by classical pathway at 0.54 mM after 30 mins compound treated in normal human serum; conditions: Ovis aries, Erythrocyte
[11] = Anticomplement activity in sheep erythrocytes in C5-depleted serum assessed as hemolysis by classical pathway at 1.09 mM after 30 mins compound treated in normal human serum; conditions: Ovis aries, Erythrocyte
[12] = Anticomplement activity in sheep erythrocytes in C3-depleted serum assessed as hemolysis by classical pathway at 1.09 mM after 30 mins compound treated in normal human serum; conditions: Ovis aries, Erythrocyte
[13] = Anticomplement activity in sheep erythrocytes in C1q-depleted serum assessed as hemolysis by classical pathway at 1.09 mM after 30 mins compound treated in normal human serum; conditions: Ovis aries, Erythrocyte
[14] = Anticomplement activity in sheep erythrocytes in C4-depleted serum assessed as hemolysis by classical pathway at 1.09 mM after 30 mins compound treated in normal human serum; conditions: Ovis aries, Erythrocyte
[15] = Anticomplement activity in sheep erythrocytes in C2-depleted serum assessed as hemolysis by classical pathway at 1.09 mM after 30 mins compound treated in normal human serum; conditions: Ovis aries, Erythrocyte
[16] = Anticomplement activity in sheep erythrocytes in C9-depleted serum assessed as hemolysis by classical pathway at 1.09 mM after 30 mins compound treated in normal human serum; conditions: Ovis aries, Erythrocyte

Row | Structure (SMILES) | AP50 [1] [mM] | INH [2] [mM] | inhibition [1] | inhibition [2] | further results
1 | C[C@@]12C[C@@]3(O)O[C@@H](O1)[C@]1(COC(=O)c4ccc(O)cc4)[C@@H]3C[C@]12O[C@@H]1O[C@H](CO)[C@@H](O)[C@H](O)[C@H]1O | 3.29 | 2.28 |  |  | 
2 | CO[C@]12C[C@]3(C)OC(O1)[C@]1(COC(=O)c4ccccc4)[C@@H]2C[C@@]31O[C@@H]1O[C@H](COC(=O)c2ccccc2)[C@@H](O)[C@H](O)[C@H]1O |  |  | inactive | inactive | 
3 | C[C@@]12C[C@@]3(O)O[C@@H](O1)[C@]1(COC(=O)c4ccc(O)cc4)[C@H]3C[C@@]12O[C@@H]1O[C@H](COC(=O)c2cc(O)c(O)c(O)c2)[C@@H](O)[C@H](O)[C@H]1O | 0.25 | 0.14 |  |  | inhibition [3]: inactive; inhibition [4]: Active; inhibition [5]: Active; inhibition [6]: Active
4 | CO[C@@H]1O[C@@]2(C)CC(=O)[C@H]3C[C@]2(O[C@@H]2O[C@H](COC(=O)c4ccccc4)[C@@H](O)[C@H](O)[C@H]2O)[C@]13COC(=O)c1ccccc1 |  |  | inactive | inactive | 
5 | CO[C@]12C[C@]3(C)O[C@H](O1)[C@]1(COC(=O)c4ccc(O)cc4)[C@H]2C[C@@]13O[C@@H]1O[C@H](CO)[C@@H](O)[C@H](O)[C@H]1O |  |  | inactive | inactive | 
6 | COc1ccc(C(=O)OC[C@]23C4O[C@]5(OC)C[C@](C)(O4)[C@]2(O[C@@H]2O[C@H](COC(=O)c4ccccc4)[C@@H](O)[C@H](O)[C@H]2O)C[C@H]53)cc1 |  |  | inactive | inactive | 
7 | C[C@@]12C[C@@]3(O)O[C@@H](O1)[C@]1(COC(=O)c4ccccc4)[C@H]3C[C@@]12O[C@@H]1O[C@H](COC(=O)c2ccccc2)[C@@H](O[C@@H]2O[C@H](CO)[C@@H](O)[C@H](O)[C@H]2O)[C@H](O)[C@H]1O |  | 2.29 | inactive |  | 
8 | CO[C@H]1O[C@@]2(C)CC(=O)[C@@H]3C[C@@]2(O[C@@H]2O[C@H](CO)[C@@H](O)[C@H](O)[C@H]2O)[C@]13COC(=O)c1ccc(O)cc1 |  |  | inactive | inactive | 
9 | C[C@@]12C[C@@]3(O)O[C@@H](O1)[C@]1(COC(=O)c4ccc(O)cc4)[C@H]3C[C@@]12O[C@@H]1O[C@H](COC(=O)c2ccc(O)cc2)[C@@H](O)[C@H](O)[C@H]1O | 0.67 | 0.34 |  |  | 
10 | COc1ccc(C(=O)OC[C@@]23[C@@H](OC)O[C@@]4(C)CC(=O)[C@H]2C[C@]34O[C@@H]2O[C@H](COC(=O)c3ccccc3)[C@@H](O)[C@H](O)[C@H]2O)cc1 |  |  | inactive | inactive | 
11 | COc1ccc(C(=O)OC[C@H]2O[C@@H](O[C@]34C[C@@H]5[C@@]6(O)C[C@]3(C)OC(O6)[C@]54COC(=O)c3ccc(O)cc3)[C@H](O)[C@@H](O)[C@@H]2O)cc1 | 0.97 | 0.41 |  |  | 
12 | COc1cc(C(=O)OC[C@H]2O[C@@H](O[C@@]34C[C@H]5[C@@]3(CO)[C@H]3O[C@]5(O)C[C@]4(C)O3)[C@H](O)[C@@H](O)[C@@H]2O)ccc1O | 1.12 | 0.89 |  |  | 
13 | CO[C@H]1O[C@@]2(C)CC(=O)[C@H]3C[C@]2(O[C@@H]2O[C@H](COC(=O)c4ccccc4)[C@@H](O)[C@H](O)[C@H]2O)[C@]13COC(=O)c1ccccc1 |  |  | inactive | inactive | 
14 | COc1ccc(C(=O)OC[C@H]2O[C@@H](O[C@]34C[C@@H]5C(=O)C[C@]3(C)O[C@H](OC)[C@]54COC(=O)c3ccccc3)[C@H](O)[C@@H](O)[C@@H]2O)cc1 |  |  | inactive | inactive | 
15 | C[C@@]12C[C@@]3(O)O[C@@H](O1)[C@]1(COC(=O)c4ccccc4)[C@@H]3C[C@]12O[C@@H]1O[C@H](COC(=O)c2cc(O)c(O)c(O)c2)[C@@H](O)[C@H](O)[C@H]1O | 0.32 | 0.21 |  |  | inhibition [7]: inactive; inhibition [8]: Active; inhibition [9]: Active; inhibition [10]: Active
16 | COc1cc(C(=O)OC[C@H]2O[C@@H](O[C@@]34C[C@H]5[C@@]3(COC(=O)c3ccccc3)[C@H]3O[C@]5(O)C[C@]4(C)O3)[C@H](O)[C@@H](O)[C@@H]2O)ccc1O |  | 2.02 |  |  | 
17 | COc1ccc(C(=O)OC[C@]23C4O[C@]5(O)C[C@](C)(O4)[C@]2(O[C@@H]2O[C@H](COC(=O)c4ccccc4)[C@@H](O)[C@H](O)[C@H]2O)C[C@H]53)cc1 | 1.6 | 1.29 |  |  | 
18 | COc1ccc(C(=O)OC[C@H]2O[C@@H](O[C@]34C[C@@H]5[C@@]6(O)C[C@]3(C)OC(O6)[C@]54COC(=O)c3ccccc3)[C@H](O)[C@@H](O)[C@@H]2O)cc1 | 2.82 | 2.36 |  |  | 
19 | C[C@@]12C[C@@]3(O)OC(O1)[C@]1(COC(=O)c4ccc(O)cc4)[C@@H]3C[C@@]21O[C@@H]1O[C@H](COC(=O)c2ccccc2)[C@@H](O[C@@H]2O[C@H](CO)[C@@H](O)[C@H](O)[C@H]2O)[C@H](O)[C@H]1O | 0.43 | 0.33 |  |  | Activity [11]: < 10%; Activity [12]: < 10%; Activity [13]: < 10%; Activity [14]: 89.3%; Activity [15]: 80.1%; Activity [16]: < 10%
20 | C[C@@]12C[C@@]3(O)OC(O1)[C@]1(COC(=O)c4ccc(O)cc4)[C@@H]3C[C@@]21O[C@@H]1O[C@H](COC(=O)c2ccccc2)[C@@H](O)[C@H](O)[C@H]1O | 0.85 | 0.58 |  |  | 
21 | COc1ccc(C(=O)OC[C@]23[C@H]4O[C@]5(O)C[C@](C)(O4)[C@@]2(O[C@@H]2O[C@H](CO)[C@@H](O)[C@H](O)[C@H]2O)C[C@H]35)cc1 | 3.67 | 2.67 |  |  | 
22 | C[C@@]12C[C@@]3(O)O[C@@H](O1)[C@]1(COC(=O)c4ccccc4)[C@@H]3C[C@]12O[C@@H]1O[C@H](COC(=O)c2ccc(O)cc2)[C@@H](O)[C@H](O)[C@H]1O |  | 0.52 |  |  | 
